From ChEMBL document CHEMBL1128723, “Orally bioavailable benzisothiazolone inhibitors of human leukocyte elastase” (J Med Chem, 1995)

Assays:
[1] = Human tissue stability for the compound was determined by its half life time period in human jejunum; type: ADME, organism-based
How it was run: (§1)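 Jejunum (fresh-frozen animal tissue or unused human transplant tissue) was homogenized in pH 7.2 modified Ringer's buffer, spun at 9000g, and the supernatant kept. Compound was added from DMSO at 100 μM starting concentration and incubated at 37 °C, sampled at intervals. Samples were acetonitrile-quenched and parent measured by RP-HPLC to give the half-life.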

[2] = Compound was tested for half life time period in hamster jejunum; type: ADME, organism-based; conditions: cricetinae; how it was run: as §1
[3] = Compound was tested for the half life time period in rat liver S9; type: ADME, S9 fraction
How it was run: (§2)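 Liver S9 was prepared by homogenizing in 50 mM Na/K phosphate/KCl buffer and spinning at 9000g for 20 min. S9 was used at 8 mg/mL protein with an NADPH-generating system and preincubated 5 min at 37 °C. Compound was added from DMSO at 100 μM starting concentration and incubated at 37 °C. Parent disappearance was followed by RP-HPLC over time to give the half-life.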

[4] = Compound was tested for the half life time period in rat jejunum; type: ADME, organism-based; how it was run: as §1
[5] = Compound was tested for plasma concentration in Beagle dogs at oral dose of 20 mg/kg and an intravenous dose of 5 mg/kg was administered; type: ADME, organism-based, Canis lupus familiaris; conditions: dog
How it was run: (§3)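 Fasted rats, beagle dogs or cynomolgus monkeys were dosed orally at 20 mg/kg (one compound at 10 mg/kg) or iv at 5 mg/kg. Vehicles were mainly 0.05% lactic acid in water (oral) or 5% dextrose/0.05% lactic acid (iv). Blood was drawn at intervals, extracted with toluene/hexane (9:1) containing internal standard, and parent quantified by reverse-phase HPLC.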

[6] = Compound was tested for the half life time period in dog jejunum; type: ADME, organism-based, Canis lupus familiaris; how it was run: as §1
[7] = Compound was tested for the half life time period in monkey liver S9; type: ADME, subcellular, S9 fraction; conditions: simiiformes; how it was run: as §2
[8] = Oral bioavailability in Beagle dogs at oral dose of 20 mg/kg and an intravenous dose of 5 mg/kg was administered; type: ADME, organism-based, Canis lupus familiaris; conditions: dog, in vivo, read-out: BA; how it was run: as §3
[9] = Compound was tested for the half life time period in monkey blood; type: ADME, tissue-based; conditions: simiiformes
How it was run: (§4)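 Fresh heparinized blood from rats, hamsters, beagle dogs and cynomolgus monkeys was used within 4 h of collection. Compound was added from DMSO to a starting concentration of 100 μM and incubated at 37 °C with sampling at intervals. Samples were quenched with acetonitrile/TFA and the supernatant assayed by reverse-phase HPLC for loss of parent, giving the half-life. Control incubations were run with each assay.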

[10] = Human tissue stability for the compound was determined by its half life time period in human blood; type: ADME, organism-based
[11] = Maximum plasma concentration in Beagle dogs at oral dose of 20 mg/kg and an intravenous dose of 5 mg/kg was administered; type: ADME, organism-based, Canis lupus familiaris; conditions: dog; how it was run: as §3
[12] = Compound was tested for the half life time period in dog liver S9; type: ADME, Canis lupus familiaris, S9 fraction; how it was run: as §2
Cricetinae gen. sp. [13] = assay: Compound was tested for effective dose required for the inhibition of human leukocyte elastase in the HLE-induced hamster hemorrhage model; type: functional, Cricetulus griseus
[14] = Compound was tested for in vivo bioavailability in dog; type: ADME, organism-based, Canis lupus familiaris; conditions: read-out: Bioavailabiility; how it was run: as §3
[15] = Compound was tested for the half life time period in rat blood; type: ADME, organism-based; how it was run: as §4
[16] = Compound was tested for in vivo bioavailability in rat; type: ADME, organism-based; conditions: read-out: Bioavailabiility; how it was run: as §3
[17] = Compound was tested for in vivo bioavailability in monkey; type: ADME, organism-based; conditions: simiiformes, read-out: Bioavailabiility; how it was run: as §3
[18] = Compound was tested for in vivo bioavailability in hamsters; type: ADME, organism-based; conditions: cricetinae, read-out: Bioavailabiility
[19] = Human tissue stability for the compound was determined by its half life time period in human liver; type: ADME, organism-based; how it was run: as §2
[20] = Compound was tested for the half life time period in monkey jejunum; type: ADME, tissue-based; conditions: simiiformes; how it was run: as §1
Neutrophil elastase = target: T1, Neutrophil elastase (Homo sapiens, UniProt P08246); assay: Potency of inhibition against human leukocyte elastase (HLE) expressed as an apparent binding constant
T1 sequence (P08246 whole entry): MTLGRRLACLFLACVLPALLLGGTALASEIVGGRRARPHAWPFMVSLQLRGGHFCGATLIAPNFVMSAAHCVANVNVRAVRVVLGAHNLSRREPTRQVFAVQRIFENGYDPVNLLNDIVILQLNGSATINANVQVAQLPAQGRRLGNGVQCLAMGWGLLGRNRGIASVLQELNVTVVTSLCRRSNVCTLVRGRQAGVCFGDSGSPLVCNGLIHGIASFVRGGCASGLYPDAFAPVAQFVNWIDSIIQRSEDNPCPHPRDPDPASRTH

[21] = Compound was tested for half life time period in hamster blood; type: ADME, organism-based; conditions: cricetinae; how it was run: as §4
[22] = Compound was tested for half life time period in hamster liver S9; type: ADME, S9 fraction; conditions: cricetinae; how it was run: as §2
[23] = Compound was tested for the half life time period in dog blood; type: ADME, organism-based, Canis lupus familiaris; how it was run: as §4
Cricetinae gen. sp. [24] = assay: Inhibitory activity was determined against HLE-induced hamster hemorrhage model by intravenous administration at a dose of 1 mg/kg; type: functional, Cricetulus griseus
Cricetinae gen. sp. [25] = assay: Effective dose required for the inhibition of human leukocyte elastase in the HLE-induced hamster hemorrhage model.; type: functional, Cricetulus griseus

SMILES | half-life [1] [min] | half-life [5] [min] | bioavailability [8] [%] | half-life [10] [min] | Cmax [11] [ng/mL] | half-life [19] [min] | Ki (Neutrophil elastase) [nM] | further results
COc1cc(C(C)C)c2c(c1)S(=O)(=O)N(COC(=O)c1c(Cl)ccc(OCCN3CCOCC3)c1Cl)C2=O | 170 | 137 | 21 | 36 | 1200 | 37.3 | 0.013 | half-life [2]: 1.3 min; half-life [3]: 12.4 min; half-life [4]: 60.8 min; half-life [6]: 394 min; half-life [7]: 2.9 min; half-life [9]: 57.2 min; half-life [12]: 30.2 min; ED50 (Cricetinae gen. sp. [13]): 3 mg/kg; bioavailability [14]: 21%; half-life [15]: 6 min; bioavailability [16]: 1%; bioavailability [17]: < 1%; bioavailability [18]: < 3%; half-life [20]: 32.3 min; half-life [21]: 259 min; half-life [22]: < 5 min; half-life [23]: 90 min
CC(C)c1cc(O)cc2c1C(=O)N(COC(=O)c1c(Cl)ccc(S(=O)(=O)N3CCN(C)CC3)c1Cl)S2(=O)=O | 113 | 23 | 8 | > 1200 | 220 | 40.2 | 0.2 | –
CC(C)c1cccc2c1C(=O)N(COC(=O)c1c(Cl)ccc(OCCN3CCOCC3)c1Cl)S2(=O)=O | 13 | – | – | 20 | – | 4.9 | 0.008 | inhibition in vivo at 1 mg/kg (Cricetinae gen. sp. [24]): 87%
COc1cc(C(C)C)c2c(c1)S(=O)(=O)N(COC(=O)c1c(Cl)ccc(OCC(=O)O)c1Cl)C2=O | – | – | – | < 15 | – | – | 0.011 | –
COc1cc(C(C)C)c2c(c1)S(=O)(=O)N(COC(=O)c1c(Cl)ccc(S(=O)(=O)N(C)CCN(C)C)c1Cl)C2=O | 80 | 74 | 14 | 130 | 300 | 23.9 | 0.013 | –
COc1cc(C(C)C)c2c(c1)S(=O)(=O)N(COC(=O)c1c(Cl)ccc(S(=O)(=O)N3CCN(C)CC3)c1Cl)C2=O | 99 | 78 | 21 | 90 | 390 | 28.9 | 0.011 | –
COc1cc(C(C)C)c2c(c1)S(=O)(=O)N(COC(=O)c1c(Cl)ccc(OCCN3CCCC3)c1Cl)C2=O | 218 | 432 | 46 | 110 | 325 | 110 | 0.014 | ED50 (Cricetinae gen. sp. [25]): 1 mg/kg
O=C1c2ccccc2S(=O)(=O)N1CSc1nnnn1-c1ccccc1 | – | – | – | < 5 | – | – | – | –
